# Entries after “also recorded” stand apart in the source; their conditions may differ. Like-named read-outs stand apart in the source and are kept apart here.
# Experiments:
# ERRγ [1] = molecular target: T1, ERRγ (Homo sapiens, UniProt P62508); test: Cell-based; settings: for ERRγ activity (in words): HEK293 co-transfection luciferase
# T1 sequence (P62508 1-458): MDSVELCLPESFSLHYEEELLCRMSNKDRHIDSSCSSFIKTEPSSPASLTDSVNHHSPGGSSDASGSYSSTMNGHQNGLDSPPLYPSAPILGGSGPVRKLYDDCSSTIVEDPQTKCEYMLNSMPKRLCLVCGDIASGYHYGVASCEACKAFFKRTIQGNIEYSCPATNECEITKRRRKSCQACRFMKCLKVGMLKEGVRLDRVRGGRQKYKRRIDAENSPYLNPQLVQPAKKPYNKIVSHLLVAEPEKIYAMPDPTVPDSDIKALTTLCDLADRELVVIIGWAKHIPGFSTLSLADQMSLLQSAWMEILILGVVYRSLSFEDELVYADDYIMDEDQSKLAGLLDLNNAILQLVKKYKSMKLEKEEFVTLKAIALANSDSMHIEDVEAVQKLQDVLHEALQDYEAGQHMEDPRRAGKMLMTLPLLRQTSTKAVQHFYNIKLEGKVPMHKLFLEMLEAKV
# ERRα [2] = molecular target: T2, ERRα (Homo sapiens, UniProt P11474); test: Cell-based; settings: for ERRα activity (in words): HEK293 co-transfection luciferase
# T2 sequence (P11474 1-423): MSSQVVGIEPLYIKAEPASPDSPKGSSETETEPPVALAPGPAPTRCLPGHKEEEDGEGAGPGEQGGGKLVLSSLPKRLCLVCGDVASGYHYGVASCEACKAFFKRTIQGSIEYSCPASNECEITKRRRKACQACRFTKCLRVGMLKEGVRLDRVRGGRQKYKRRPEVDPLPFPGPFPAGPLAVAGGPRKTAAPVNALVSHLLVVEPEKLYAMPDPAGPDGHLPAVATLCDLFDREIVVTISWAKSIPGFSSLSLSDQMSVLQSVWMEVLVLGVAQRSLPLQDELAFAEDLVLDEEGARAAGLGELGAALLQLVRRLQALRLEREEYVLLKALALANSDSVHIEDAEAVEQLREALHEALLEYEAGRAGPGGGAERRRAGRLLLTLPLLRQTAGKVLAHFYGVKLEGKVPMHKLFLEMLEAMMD
# [3] = tested on: ERR target genes PGC-1α, PGC-1β, CPT1α and PDK4; test: Gene expression; type: cell-based, mouse; settings: C2C12 cells, 1 μM of tested compounds, 24 h
# Summary of the method: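 Confluent C2C12 myoblasts (DMEM, 10% FBS, 1% L-glutamine; 2.5 million cells per well) were treated 24 h with test compound in DMSO or with DMSO vehicle, in triplicate groups. Total RNA was column-extracted and 1 μg was reverse-transcribed. Transcripts were quantified by SYBR qPCR, with samples run in duplicate. Relative expression was calculated by ΔΔCt against 36b4 as the reference gene.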
# ERRβ [4] = molecular target: T3, ERRβ (Homo sapiens, UniProt O95718); test: Cell-based co-transfection ERR responsive luciferase reporter assay, ERRβ
# T3 sequence (O95718 1-433): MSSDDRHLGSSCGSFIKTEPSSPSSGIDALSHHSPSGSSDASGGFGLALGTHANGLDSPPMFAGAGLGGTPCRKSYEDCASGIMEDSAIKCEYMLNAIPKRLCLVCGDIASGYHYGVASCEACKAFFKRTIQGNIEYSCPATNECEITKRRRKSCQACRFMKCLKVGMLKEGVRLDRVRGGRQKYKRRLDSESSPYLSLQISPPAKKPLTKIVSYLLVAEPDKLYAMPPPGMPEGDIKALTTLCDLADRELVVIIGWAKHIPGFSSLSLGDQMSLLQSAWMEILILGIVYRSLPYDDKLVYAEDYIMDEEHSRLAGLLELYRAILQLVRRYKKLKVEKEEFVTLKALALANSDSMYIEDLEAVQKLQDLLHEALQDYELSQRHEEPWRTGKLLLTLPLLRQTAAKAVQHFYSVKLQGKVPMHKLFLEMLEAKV
# C2C12 cells = test: Cell viability assay, FITC Annexin V/PI flow cytometry; type: cell-based; settings: 1 and 10 μM, 24 h
# Summary of the method: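 C2C12 mouse myoblasts were kept in DMEM with 10% FBS and 1% L-glutamine. They were seeded at 2.5 million cells per well and grown 24 h to confluence. Cells were exposed 24 h to test compound in DMSO at 1 or 10 μM, with a DMSO-only control, in triplicate. Harvested cells were stained with FITC-Annexin V and propidium iodide and analysed by flow cytometry for live/dead cells.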
# ERRγ [5] = molecular target: T1, ERRγ; settings: cited from earlier work
# ERRβ [6] = molecular target: T3, ERRβ; settings: cited from earlier work
# ERRα [7] = molecular target: T2, ERRα; settings: cited from earlier work
structure (smiles),measurement,setting,value
O=C(NN=Cc1ccccc1)c1ccccc1 [Compound 10],ERRγ activity (in words),ERRγ [1],complete loss of activity; also recorded: completely inactive
same,ERRα activity (in words),ERRα [2],complete loss of activity; also recorded: completely inactive
CN(C)c1ccc(C=NNC(=O)c2ccccc2)cc1 [Compound 11],ERRγ activity (in words),ERRγ [1],activity was regained
same,ERRα activity (in words),ERRα [2],no ERRα activity; also recorded: inactive
O=C(NN=Cc1ccccc1O)c1ccccc1 [Compound 13],ERRγ activity (in words),ERRγ [1],completely inactive
same,ERRα activity (in words),ERRα [2],completely inactive
"O=C(N/N=C/c1ccccc1[N+](=O)[O-])c1ccccc1 [Compound 16, (E)-N’-(2-Nitrobenzylidene)benzohydrazide]",selectivity toward ERRγ over ERRα,ERRγ [1]; from EC50 values,1.6 fold
same,PDK4 transcription,[3],potently upregulated
same,expression of CPT1α,[3],significantly increased the expression
same,fold more potent toward ERRα than 14,ERRα [2]; compared to 14,≈ 17 fold
same,fold increase in potency toward ERRα compared to 15,ERRα [2]; compared to 15,> 6 fold
O=C(NN=Cc1ccccc1)c1ccccc1O [Compound 19],ERRγ activity (in words),ERRγ [1],moderately potent
same,ERRα activity (in words),ERRα [2],moderately potent
O=C(NN=Cc1ccccc1)c1ccc(Br)cc1 [Compound 21],ERRγ activity (in words),ERRγ [1],moderate ERRγ activity; also recorded: very weak
same,ERRα activity (in words),ERRα [2],completely lost ERRα activity; also recorded: inactive
Cc1ccccc1C(=O)NN=Cc1ccccc1 [Compound 23],ERRα activity (in words),ERRα [2],no activity
"Cc1ccc(C(=O)N/N=C/c2ccccc2)cc1 [Compound 24, (E)-N’-Benzylidene-4-methylbenzohydrazide]",EC50,ERRβ [4],162 nM
same,PDK4 transcription,[3],potently upregulated
same,mRNA levels of PGC-1α,[3],increase the mRNA levels
same,mRNA levels of PGC-1β,[3],increase the mRNA levels
same,Cell viability / signs of toxicity,C2C12 cells,No signs of toxicity; also recorded: did not show signs of toxicity
"O=C(N/N=C/c1ccccc1O)c1ccccc1O [Compound 27, (E)-2-Hydroxy-N’-(2-hydroxybenzylidene)benzohydrazide]",EC50,ERRγ [1],1650 nM
same,EC50,ERRβ [4],772 nM
same,Cell viability / signs of toxicity,C2C12 cells,No signs of toxicity; also recorded: did not show signs of toxicity
same,EC50,ERRα [2],378 nM
same,"activity toward ERRα, folds higher than ERRβ",ERRα [2]; from EC50 values,≈ 2 folds
same,selectivity toward ERRα over ERRγ,ERRα [2]; from EC50 values,> 4 fold
"Cc1ccccc1C(=O)N/N=C/c1ccccc1O [Compound 29, (E)-N’-(2-Hydroxybenzylidene)-2-methylbenzohydrazide]",EC50,ERRγ [1],254 nM
same,EC50,ERRβ [4],583 nM
same,Cell viability / signs of toxicity,C2C12 cells,No signs of toxicity; also recorded: did not show signs of toxicity
same,EC50,ERRα [2],453 nM
O=C(NN=Cc1ccccc1O)c1ccc(Cl)cc1 [Compound 31],ERRγ activity (in words),ERRγ [1],weak activity
same,ERRα activity (in words),ERRα [2],weak activity
"Cc1ccc(C(=O)N/N=C/c2ccccc2O)cc1 [Compound 33, (E)-N’-(2-Hydroxybenzylidene)-4-methylbenzohydrazide]",EC50,ERRγ [1],235 nM
same,EC50,ERRβ [4],123 nM
same,EC50,ERRα [2],483 nM
O=C(N/N=C/c1ccccc1[N+](=O)[O-])c1ccccc1 [Compound 34],ERRγ activity (in words),ERRγ [1],completely inactive
same,ERRα activity (in words),ERRα [2],completely inactive
"COc1ccc(/C=N/NC(=O)c2ccc(Br)cc2)cc1 [Compound 35, (E)-4-Bromo-N’-(4-methoxybenzylidene)benzohydrazide]",EC50,ERRγ [1],398 nM
same,PDK4 transcription,[3],potently upregulated
same,mRNA levels of PGC-1α,[3],increased the mRNA levels
same,EC50,ERRα [2],540 nM
O=C(N/N=C/c1ccccc1O)c1ccccc1O [Compound 36],ERRγ activity (in words),ERRγ [1],inactive
"O=C(N/N=C/c1ccccc1[N+](=O)[O-])c1ccc([N+](=O)[O-])cc1 [Compound 38, (E)-4-Nitro-N’-(2-nitrobenzylidene)benzohydrazide]",EC50,ERRγ [1],260 nM
same,EC50,ERRα [2],646 nM
same,fold decrease in potency against ERRα,ERRα [2]; compared to 16,≈ 1.5 fold
"O=C(N/N=C/c1cccs1)c1ccccc1 [Compound 42, (E)-N’-(Thiophen-2-ylmethylene)benzohydrazide]",ERRγ activity (in words),ERRγ [1],weak agonistic effect
same,EC50,ERRβ [4],1190 nM
same,"activity toward ERRβ, folds higher than ERRα",ERRβ [4]; from EC50 values,1.8 folds
same,PDK4 transcription,[3],potently upregulated
same,mRNA levels of PGC-1α,[3],increase the mRNA levels
same,mRNA levels of PGC-1β,[3],increase the mRNA levels
same,Cell viability / signs of toxicity,C2C12 cells,No signs of toxicity; also recorded: did not show signs of toxicity
same,ERRα activity (in words),ERRα [2],weak agonistic effect
"O=C(NN=Cc1ccnc2ccccc12)c1ccccc1 [Compound 46, quinolin-4-ylmethylene benzohydrazide]",IC50,ERRα [2],4580 nM
CC(C)c1ccc(/C=N/NC(=O)c2ccc(O)cc2)cc1 [GSK4716 (6)],reported activity on ERRγ,ERRγ [5],agonist
same,EC50,"ERRβ [4]; read-out: ERRβ EC50, agonism, co-transfection luciferase reporter",280 nM
same,reported activity on ERRβ,ERRβ [6],agonist
same,ERRα activity (in words),ERRα [2],very weak activity
same,reported activity on ERRα,ERRα [7],no observed activity

# Reference: paper PMC9137328 (Bioorganic chemistry, 2020)
